Converted amounts (≈) assume the structure as drawn.
Key:
Format in all cases: functional
Helicobacter pylori [1] = assay: Bactericidal against Helicobacter pylori Clinical isolate F4 measured after 72 hrs of incubation under microaerophilic conditions by modified broth dilution method; settings: read-out: MBC99.9
How it was run: (§1)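 H. pylori (NCTC 11637, F1, 23, F4). Wells with no visible growth in the MIC assay spotted (10 μL) onto Skirrow agar. Plates incubated 72 h at 37 °C, microaerophilic, 100% humidity. MBC = concentration killing 99.9% of the initial inoculum. Triplicate, on at least three different days.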

Helicobacter pylori [2] = assay: Bactericidal activity against Helicobacter pylori Clinical isolate F1 measured after 72 hrs of incubation under microaerophilic conditions by modified broth dilution method; settings: read-out: MBC99.9; how it was run: as §1
Helicobacter pylori [3] = assay: Anti-bacterial activity against Helicobacter pylori Clinical isolate F1 measured after 72 hrs incubation by modified broth dilution method
Helicobacter pylori [4] = assay: Anti-bacterial activity against Helicobacter pylori Clinical isolate F4 measured after 72 hrs incubation by modified broth dilution method
Helicobacter pylori [5] = assay: Bactericidal activity against Helicobacter pylori NCTC 11637 measured after 72 hrs of incubation under microaerophilic conditions by modified broth dilution method; settings: read-out: MBC99.9; how it was run: as §1
Helicobacter pylori [6] = assay: Bactericidal activity against Helicobacter pylori Clinical isolate 23 measured after 72 hrs of incubation under microaerophilic conditions by modified broth dilution method; settings: read-out: MBC99.9; how it was run: as §1
Helicobacter pylori [7] = assay: Anti-bacterial activity against Helicobacter pylori NCTC 11637 measured after 72 hrs incubation by modified broth dilution method
Helicobacter pylori [8] = assay: Anti-bacterial activity against Helicobacter pylori Clinical isolate 23 measured after 72 hrs incubation by modified broth dilution method
Helicobacter pylori [9] = assay: Anti-bacterial activity against Helicobacter pylori measured after 72 hrs incubation by modified broth dilution method
Helicobacter pylori [10] = assay: Bactericidal against Helicobacter pylori measured after 72 hrs of incubation under microaerophilic conditions by modified broth dilution method
How it was run: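 Wells with no visible growth in the MIC assay spotted (10 μL) onto Skirrow agar. Plates incubated 72 h at 37 °C, microaerophilic, 100% humidity. Triplicate, on at least three different days.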

Row | Compound | MBC (Helicobacter pylori [1]) [µg/mL] | MBC (Helicobacter pylori [2]) [µg/mL] | MIC (Helicobacter pylori [3]) [µg/mL] | MIC (Helicobacter pylori [4]) [µg/mL] | MBC (Helicobacter pylori [5]) [µg/mL] | MBC (Helicobacter pylori [6]) [µg/mL] | MIC (Helicobacter pylori [7]) [µg/mL] | MIC (Helicobacter pylori [8]) [µg/mL] | MIC50 (Helicobacter pylori [9]) [µg/mL] | MIC90 (Helicobacter pylori [9]) [µg/mL] | MBC90 (Helicobacter pylori [10]) [µg/mL]
1 | COc1cc(C)c(/N=N/c2ccc([N+](=O)[O-])cc2)cc1C(C)C | > 128 | > 128 | > 128 | > 128 | > 128 | > 128 | > 128 | > 128 | > 128 | > 128 | >128
2 | Cc1c(/N=N/c2ccccc2Cl)cc(C(C)C)c(O)c1/N=N/c1ccccc1Cl | > 128 | > 128 | 128 (≈ 300 µM) | 128 (≈ 300 µM) | > 128 | > 128 | > 128 | 128 (≈ 300 µM) | 128 (≈ 300 µM) | > 128 | >128
3 | Cc1cc(OC(=O)N(C)C)c(C(C)C)cc1/N=N/c1ccc([N+](=O)[O-])cc1 | 128 (≈ 346 µM) | 128 (≈ 346 µM) | 128 (≈ 346 µM) | 128 (≈ 346 µM) | 128 (≈ 346 µM) | 128 (≈ 346 µM) | > 128 | > 128 | > 128 | > 128 | 128 (≈ 346 µM)
4 | COc1ccc(/N=N/c2cc(C(C)C)c(O)c(/N=N/c3ccc(OC)cc3)c2C)cc1 | > 128 | > 128 | 128 (≈ 306 µM) | 128 (≈ 306 µM) | > 128 | > 128 | > 128 | 128 (≈ 306 µM) | 128 (≈ 306 µM) | > 128 | >128
5 | CC(=O)Oc1cc(C)c(/N=N/c2ccc([N+](=O)[O-])cc2)cc1C(C)C | > 128 | 128 (≈ 375 µM) | 128 (≈ 375 µM) | > 128 | > 128 | 128 (≈ 375 µM) | > 128 | 128 (≈ 375 µM) | 128 (≈ 375 µM) | > 128 | >128
6 | COc1ccc(/N=N/c2cc(C(C)C)c(OC(=O)N(C)C)cc2C)cc1 | 64 (≈ 180 µM) | > 128 | 128 (≈ 360 µM) | 64 (≈ 180 µM) | 64 (≈ 180 µM) | 128 (≈ 360 µM) | 128 (≈ 360 µM) | 64 (≈ 180 µM) | > 128 | 128 (≈ 360 µM) | 128 (≈ 360 µM)

Source: ChEMBL document CHEMBL6109036, “Azo derivatives of monoterpenes as anti-Helicobacter pylori agents: from synthesis to structure-based target investigation” (RSC Med Chem, 2025)
